According to ChEMBL document CHEMBL4325893, “Synthesis and antibacterial profiles of targeted triclosan derivatives” (2019):
In brackets after ≈: the same amount, converted by molar mass.

Columns and labels:
Staphylococcus aureus [1] = test: Antibacterial activity against Staphylococcus aureus ATCC 6538 after 18 hrs; assay type: functional; conditions: ATCC 6538, 18 h
In short: (§1)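 Broth microdilution in Nutrient Broth No. 2; stocks in ethanol diluted to 0.01–128 µg/ml (triclosan) or 0.25–256 µg/ml (glycosides). Overnight 37 °C NB2 cultures diluted 1 in 10^4 in saline and added to the dilutions. Incubation at 37 °C with agitation, OD read every 15 min; MIC is the lowest concentration preventing any OD rise after 18 h.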

Staphylococcus aureus [2] = test: Antibacterial activity against Staphylococcus aureus ATCC 6538P after 18 hrs; assay type: functional; in short: as §1
Staphylococcus aureus [3] = test: Antibacterial activity against Staphylococcus aureus ATCC 9144 after 18 hrs; assay type: functional; conditions: ATCC 9144, 18 h; in short: as §1
Staphylococcus aureus [4] = test: Antibacterial activity against Staphylococcus aureus ATCC 25923 after 18 hrs; assay type: functional; conditions: ATCC 25923, 18 h; in short: as §1
Staphylococcus aureus [5] = test: Antibacterial activity against Staphylococcus aureus ATCC 29213 after 18 hrs; assay type: functional; conditions: ATCC 29213, 18 h; in short: as §1
Staphylococcus aureus [6] = test: Antibacterial activity against Staphylococcus aureus NCTC 13758 after 18 hrs; assay type: functional; conditions: NCTC 13758, 18 h; in short: as §1
Staphylococcus aureus [7] = test: Antibacterial activity against Staphylococcus aureus OCC 104 after 18 hrs; assay type: functional; conditions: OCC 104, 18 h; in short: as §1
Staphylococcus aureus [8] = test: Antibacterial activity against Staphylococcus aureus OCC 106 after 18 hrs; assay type: functional; conditions: OCC 106, 18 h; in short: as §1
[9] = tested on: Staphylococcus epidermidis; test: Antibacterial activity against Staphylococcus epidermidis 155 after 18 hrs; assay type: functional; conditions: Staphylococcus epidermidis, 155, 18 h; in short: as §1
[10] = tested on: Staphylococcus epidermidis; test: Antibacterial activity against Staphylococcus epidermidis ATCC 12228 after 18 hrs; assay type: functional; conditions: ATCC 12228, 18 h; in short: as §1
[11] = tested on: Staphylococcus epidermidis; test: Antibacterial activity against Staphylococcus epidermidis ATCC 14990 after 18 hrs; assay type: functional; conditions: ATCC 14990, 18 h; in short: as §1
[12] = tested on: Staphylococcus haemolyticus; test: Antibacterial activity against Staphylococcus haemolyticus OCC 2223 after 18 hrs; assay type: functional; conditions: OCC 2223, 18 h
In short: (§2)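 Broth microdilution in Nutrient Broth No. 2. Ethanol stocks were diluted in broth to 0.01–128 µg/ml for triclosan and 0.25–256 µg/ml for glycosides. Overnight 37°C NB2 cultures were diluted 1 in 10^4 in saline and added to the wells. Plates were incubated at 37°C with OD read every 15 min after agitation. MIC was the lowest concentration giving no OD increase at 18 h.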

[13] = tested on: Staphylococcus saprophyticus; test: Antibacterial activity against Staphylococcus saprophyticus ATCC 15305 after 18 hrs; assay type: functional; conditions: ATCC 15305, 18 h; in short: as §2
Streptococcus agalactiae = test: Antibacterial activity against Streptococcus agalactiae OCC 182 after 18 hrs; assay type: functional; conditions: OCC 182, 18 h; in short: as §2
Streptococcus pneumoniae [14] = test: Antibacterial activity against Streptococcus pneumoniae 6305 after 18 hrs; assay type: functional; conditions: Streptococcus pneumoniae, 6305, 18 h; in short: as §2
Streptococcus pneumoniae [15] = test: Antibacterial activity against Streptococcus pneumoniae ATCC 49619 after 18 hrs; assay type: functional; conditions: ATCC 49619, 18 h; in short: as §2
Streptococcus pyogenes = test: Antibacterial activity against Streptococcus pyogenes ATCC 19615 after 18 hrs; assay type: functional; conditions: ATCC 19615, 18 h; in short: as §2
Streptococcus viridans = test: Antibacterial activity against Streptococcus viridans OCC 234 after 18 hrs; assay type: functional; conditions: OCC 234, 18 h; in short: as §2
[16] = tested on: Salmonella enterica subsp. enterica serovar Abony; test: Antibacterial activity against Salmonella enterica subspecies enterica serotype Abony NCTC 6017 after 18 hrs; assay type: functional; conditions: NCTC 6017, 18 h; in short: as §1
[17] = Antibacterial activity against Salmonella enterica subspecies enterica serotype Arizonae OCC 706 after 18 hrs; assay type: functional, Salmonella enterica subsp. enterica serovar Arizonae; conditions: OCC 706, 18 h; in short: as §1
[18] = Antibacterial activity against Salmonella enterica subspecies enterica serotype Dublin OCC 627 after 18 hrs; assay type: functional, Salmonella enterica subsp. enterica serovar Dublin; conditions: OCC 627, 18 h; in short: as §1
Salmonella enteritidis = test: Antibacterial activity against Salmonella enterica subspecies enterica serotype Enteritidis 13076 after 18 hrs; assay type: functional, Salmonella enterica subsp. enterica serovar Enteritidis; conditions: Salmonella enterica, 13076, 18 h; in short: as §1
[19] = Antibacterial activity against Salmonella enterica subspecies enterica serotype Indiana OCC 597 after 18 hrs; assay type: functional, Salmonella enterica subsp. enterica serovar Indiana; conditions: OCC 597, 18 h; in short: as §1
[20] = Antibacterial activity against Salmonella enterica subspecies enterica serotype Infantis OCC 2133 after 18 hrs; assay type: functional, Salmonella enterica subsp. enterica serovar Infantis; conditions: OCC 2133, 18 h; in short: as §1
[21] = Antibacterial activity against Salmonella enterica subspecies enterica serotype Nottingham NCTC 7832 after 18 hrs; assay type: functional, Salmonella enterica subsp. enterica serovar Nottingham; conditions: NCTC 7832, 18 h; in short: as §1
[22] = Antibacterial activity against Salmonella enterica subspecies enterica serotype Poona NCTC 4840 after 18 hrs; assay type: functional, Salmonella enterica subsp. enterica serovar Poona; conditions: NCTC 4840, 18 h; in short: as §1
[23] = Antibacterial activity against Salmonella enterica subspecies enterica serotype Pullorum OCC 273 after 18 hrs; assay type: functional, Salmonella enterica subsp. enterica serovar Pullorum; conditions: OCC 273, 18 h; in short: as §1
Salmonella typhimurium = test: Antibacterial activity against Salmonella enterica subspecies enterica serotype typhimurium ATCC 14028 after 18 hrs; assay type: functional, Salmonella enterica subsp. enterica serovar Typhimurium; conditions: ATCC 14028, 18 h; in short: as §1
[24] = Antibacterial activity against Salmonella enterica subspecies enterica serotype Virchow NCTC 5742 after 18 hrs; assay type: functional, Salmonella enterica subsp. enterica serovar Virchow; conditions: NCTC 5742, 18 h; in short: as §1

`O[C@@H]1[C@H](Oc2cc(Cl)ccc2Oc2ccc(Cl)cc2Cl)OC[C@@H](O)[C@H]1O` showed an MIC (Staphylococcus aureus [1]) of 4 to 8 µg/mL (≈ 9.49 to 19 µM), an MIC (Staphylococcus aureus [2]) of 4 to 8 µg/mL (≈ 9.49 to 19 µM) and an MIC (Staphylococcus aureus [3]) of 4 to 8 µg/mL (≈ 9.49 to 19 µM). The MIC (Staphylococcus aureus [4]) was 4 to 8 µg/mL (≈ 9.49 to 19 µM), the MIC (Staphylococcus aureus [5]) was 4 to 8 µg/mL (≈ 9.49 to 19 µM) and the MIC (Staphylococcus aureus [6]) was 4 to 8 µg/mL (≈ 9.49 to 19 µM). The MIC (Staphylococcus aureus [7]) was 4 to 8 µg/mL (≈ 9.49 to 19 µM), the MIC (Staphylococcus aureus [8]) was 4 to 8 µg/mL (≈ 9.49 to 19 µM) and the MIC [9] was 8 to 16 µg/mL (≈ 19 to 37.9 µM). For the same compound, the MIC [10] was 8 to 16 µg/mL (≈ 19 to 37.9 µM), the MIC [11] was 8 to 16 µg/mL (≈ 19 to 37.9 µM) and the MIC [12] was 128 µg/mL (≈ 304 µM). The MIC [13] was 64 µg/mL (≈ 152 µM), the MIC (Streptococcus agalactiae) was 128 µg/mL (≈ 304 µM) and the MIC (Streptococcus pneumoniae [14]) was 64 µg/mL (≈ 152 µM). It also gave an MIC (Streptococcus pneumoniae [15]) of 64 µg/mL (≈ 152 µM), an MIC (Streptococcus pyogenes) of 32 µg/mL (≈ 75.9 µM) and an MIC (Streptococcus viridans) of 128 µg/mL (≈ 304 µM). It also gave an MIC [16] of 32 to 64 µg/mL (≈ 75.9 to 152 µM), an MIC [17] of 32 to 64 µg/mL (≈ 75.9 to 152 µM) and an MIC [18] of 32 to 64 µg/mL (≈ 75.9 to 152 µM). For the same compound, the MIC (Salmonella enteritidis) was 32 to 64 µg/mL (≈ 75.9 to 152 µM), the MIC [19] was 32 to 64 µg/mL (≈ 75.9 to 152 µM) and the MIC [20] was 32 to 64 µg/mL (≈ 75.9 to 152 µM). The MIC [21] was 32 to 64 µg/mL (≈ 75.9 to 152 µM), the MIC [22] was 32 to 64 µg/mL (≈ 75.9 to 152 µM) and the MIC [23] was 32 to 64 µg/mL (≈ 75.9 to 152 µM). The MIC (Salmonella typhimurium) was 32 to 64 µg/mL (≈ 75.9 to 152 µM) and the MIC [24] was 32 to 64 µg/mL (≈ 75.9 to 152 µM).
